Activity data for 24 compounds are collected here from ChEMBL document CHEMBL1157505, “Design and in vitro characterization of highly sst2-selective somatostatin antagonists suitable for radiotargeting” (J Med Chem, 2008).

SMILES strings stand for the structures. Activity calls are given as the source filed them. The calls are words filed in the database; no cut-off is given here.

Common to all, as to type: functional, cell-based
The target of experiment [1] is T1, Somatostatin receptor type 2 (Homo sapiens, UniProt P30874). Kind of experiment: Antagonist activity at T7 epitope tagged human cloned sst2 expressed in HEK293 cells assessed as intracellular calcium release upto 10 uM. A digest of the protocol:
(§1)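 HEK-sst2 cells seeded on poly-D-lysine, cultured 1 day, loaded with Fluo-4NW dye (assay buffer HBSS/20 mM HEPES, 2.5 mM probenecid) 30 min 37 °C plus 30 min RT. Analogues alone up to 10 μM, or [Tyr3]-octreotide with 100-fold excess analogue; fluorescence (ex 485/em 520 nm) recorded 60 s at RT; percentage of ionomycin (25 μM) maximum over baseline; ≥3 experiments in triplicate.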
Background: Calcium assays in cells follow changes in intracellular calcium, usually with a dye or a luminescent sensor.

The target in experiment [2] is T1, Somatostatin receptor type 2. Kind of experiment: Antagonist activity at T7 epitope tagged human cloned sst2 expressed in HEK293 cells assessed as [Tyr3]octreotide-induced intracellular calcium release upto 10 uM. The method in brief: as §1
The target is the same in experiment [3]. The experiment in a line: Antagonist activity at T7 epitope tagged human cloned sst2 receptor expressed in HEK293 cells assessed as inhibition of [Tyr3]octreotide-induced receptor internalization upto 10 uM. A digest of the protocol:
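Surface T7-tagged sst2 on HEK-sst2 cells labelled with anti-T7 antibody 2 h RT in DMEM-LH, then cells exposed 30 min at 37 °C to analogue (alone up to 10 μM or with [Tyr3]-octreotide), fixed in 3% paraformaldehyde, probed with HRP anti-mouse IgG, ABTS read at OD405; surface receptor as % of untreated; mean ± SEM, three experiments in duplicate.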

T1 sequence (P30874 whole entry): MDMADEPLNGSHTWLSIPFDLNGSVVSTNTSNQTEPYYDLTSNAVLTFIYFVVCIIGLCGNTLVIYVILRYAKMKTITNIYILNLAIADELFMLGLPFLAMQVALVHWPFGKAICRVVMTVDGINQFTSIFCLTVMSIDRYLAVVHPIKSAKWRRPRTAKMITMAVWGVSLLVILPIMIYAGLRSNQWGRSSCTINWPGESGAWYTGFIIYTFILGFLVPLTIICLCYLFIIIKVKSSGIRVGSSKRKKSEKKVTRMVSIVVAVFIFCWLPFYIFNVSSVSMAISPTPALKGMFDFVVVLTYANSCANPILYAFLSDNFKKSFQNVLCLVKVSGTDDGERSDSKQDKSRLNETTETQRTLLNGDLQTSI

With `C[C@@H](O)[C@@H]1NC(=O)[C@H](CCCCN)NC(=O)[C@@H](Cc2c[nH]c3ccccc23)NC(=O)[C@H](Cc2ccc(NC(N)=O)cc2)NC(=O)[C@H](NC(=O)[C@H](N)Cc2ccc(Cl)cc2)CSSC[C@@H](C(=O)N[C@@H](Cc2ccc(NC(N)=O)cc2)C(N)=O)NC1=O`, the outcome in experiment [1] was inactive. As to `C[C@@H](O)[C@@H]1NC(=O)[C@H](CCCCN)NC(=O)[C@@H](Cc2c[nH]c3ccccc23)NC(=O)[C@H](Cc2ccc(NC(N)=O)cc2)NC(=O)[C@H](NC(=O)[C@H](N)Cc2ccc(Cl)cc2)CSSC[C@@H](C(N)=O)NC1=O`, in experiment [1], the outcome was inactive. Besides, the result in experiment [2] and in experiment [3] was Active. As for `C[C@@H](O)[C@@H]1NC(=O)[C@H](CCCCN)NC(=O)[C@@H](Cc2c[nH]c3ccccc23)NC(=O)[C@H](Cc2ccc(NC(N)=O)cc2)NC(=O)[C@H](NC(=O)[C@@H](Cc2ccc(Cl)cc2)NC(=O)CCOCCOCCOCCNC(=O)CN2CCN(CC(=O)O)CCN(CC(=O)O)CCN(CC(=O)O)CC2)CSSC[C@@H](C(=O)N[C@@H](Cc2ccc3ccccc3c2)C(N)=O)NC1=O`, the result in experiment [1] was inactive. The outcome in experiment [3] was Active.

Take `C[C@@H](O)[C@@H]1NC(=O)[C@H](CCCCN)NC(=O)[C@@H](Cc2ccc(NC(N)=O)cc2)NC(=O)[C@H](Cc2ccc(O)cc2)NC(=O)[C@H](NC(=O)[C@@H](Cc2ccc([N+](=O)[O-])cc2)NC(=O)CN2CCN(CC(=O)O)CCN(CC(=O)O)CCN(CC(=O)O)CC2)CSSC[C@@H](C(=O)N[C@@H](Cc2ccc3ccccc3c2)C(N)=O)NC1=O`: the outcome in experiment [1] was inactive. The result in experiment [2] and in experiment [3] was Active. On to `CONC(=O)Nc1ccc(C[C@@H]2NC(=O)[C@H](NC(=O)[C@H](N)Cc3ccc(Cl)cc3)CSSC[C@@H](C(=O)N[C@@H](Cc3ccc4ccccc4c3)C(N)=O)NC(=O)[C@H]([C@@H](C)O)NC(=O)[C@H](CCCCN)NC(=O)[C@@H](Cc3c[nH]c4ccccc34)NC2=O)cc1`, for which the result in experiment [1] was inactive.

Regarding `C[C@@H](O)[C@@H]1NC(=O)[C@H](CCCCN)NC(=O)[C@@H](Cc2ccc(NC(N)=O)cc2)NC(=O)[C@H](Cc2ccc(O)cc2)NC(=O)[C@H](NC(=O)[C@H](N)Cc2ccc([N+](=O)[O-])cc2)CSSC[C@@H](C(=O)N[C@@H](Cc2ccc3ccccc3c2)C(N)=O)NC1=O`, in experiment [1], the outcome was inactive. Moreover, the result in experiment [3] was Active.

On to `C[C@@H](O)[C@@H]1NC(=O)[C@H](CCCCN)NC(=O)[C@@H](Cc2c[nH]c3ccccc23)NC(=O)[C@H](Cc2ccc(NC(N)=O)cc2)NC(=O)[C@H](NC(=O)[C@H](N)Cc2ccc(Cl)cc2)CSSC[C@@H](C(=O)N[C@@H](Cc2ccc3ccccc3c2)C(N)=O)NC1=O`, for which the result in experiment [1] was inactive. The outcome in experiment [2] and in experiment [3] was Active. As for `C[C@@H](O)[C@@H]1NC(=O)[C@H](CCCCN)NC(=O)[C@@H](Cc2c[nH]c3ccccc23)NC(=O)[C@H](Cc2ccc(O)cc2)NC(=O)[C@H](NC(=O)[C@H](N)Cc2ccc(Cl)cc2)CSSC[C@@H](C(=O)N[C@@H](Cc2ccc3ccccc3c2)C(N)=O)NC1=O`, the result in experiment [1] was inactive. Also, the result in experiment [2] and in experiment [3] was Active. In the case of `C[C@@H](O)[C@@H]1NC(=O)[C@H](CCCCN)NC(=O)[C@@H](Cc2c[nH]c3ccccc23)NC(=O)[C@H](Cc2ccc(NC(N)=O)cc2)NC(=O)[C@H](NC(=O)[C@@H](Cc2ccc(Cl)cc2)NC(=O)CN2CCN(CC(=O)O)CCN(CC(=O)O)CCN(CC(=O)O)CC2)CSSC[C@@H](C(=O)N[C@@H](Cc2ccc3ccccc3c2)C(N)=O)NC1=O`, the result in experiment [1] was inactive. For the same compound, the result in experiment [2] and in experiment [3] was Active. Take `C[C@@H](O)[C@@H]1NC(=O)[C@H](CCCCN)NC(=O)[C@@H](Cc2c[nH]c3ccccc23)NC(=O)[C@@H](N(C)C(=O)c2ccccc2)NC(=O)[C@H](NC(=O)[C@H](N)Cc2ccc(Cl)cc2)CSSC[C@@H](C(=O)N[C@@H](Cc2ccc3ccccc3c2)C(N)=O)NC1=O`: the outcome in experiment [1] was inactive. As for `C[C@@H](O)[C@@H]1NC(=O)[C@H](CCCCN)NC(=O)[C@@H](Cc2ccc(NC(N)=O)cc2)NC(=O)[C@H](Cc2ccc(O)cc2)NC(=O)[C@H](NC(=O)[C@@H](Cc2ccc(Cl)cc2)NC(=O)CN2CCN(CC(=O)O)CCN(CC(=O)O)CCN(CC(=O)O)CC2)CSSC[C@@H](C(=O)N[C@@H](Cc2ccc3ccccc3c2)C(N)=O)NC1=O`, in experiment [1], the result was inactive. Also, the result in experiment [2] and in experiment [3] was Active. As for `C[C@@H](O)[C@@H]1NC(=O)[C@H](CCCCN)NC(=O)[C@H](Cc2c[nH]c3ccc(F)cc23)NC(=O)[C@H](Cc2ccc(NC(N)=O)cc2)NC(=O)[C@H](NC(=O)[C@H](N)Cc2ccc(Cl)cc2)CSSC[C@@H](C(=O)N[C@@H](Cc2ccc3ccccc3c2)C(N)=O)NC1=O`, the outcome in experiment [1] was inactive. In the case of `C[C@@H](O)[C@@H]1NC(=O)[C@H](CCCCN)NC(=O)[C@@H](Cc2ccc(NC(N)=O)cc2)NC(=O)[C@H](Cc2ccc(NC(=O)[C@@H]3CC(=O)NC(=O)N3)cc2)NC(=O)[C@H](NC(=O)[C@H](N)Cc2ccc([N+](=O)[O-])cc2)CSSC[C@@H](C(=O)N[C@@H](Cc2ccc3ccccc3c2)C(N)=O)NC1=O`, the result in experiment [1] was inactive.

As to `C[C@@H](O)[C@@H]1NC(=O)[C@H](CCCCN)NC(=O)[C@@H](Cc2ccc(NC(N)=O)cc2)NC(=O)[C@H](Cc2ccc(NC(=O)[C@@H]3CC(=O)NC(=O)N3)cc2)NC(=O)[C@H](NC(=O)[C@H](N)Cc2ccc(Cl)cc2)CSSC[C@@H](C(=O)N[C@@H](Cc2ccc3ccccc3c2)C(N)=O)NC1=O`, the outcome in experiment [1] was inactive. In addition, the outcome in experiment [2] and in experiment [3] was Active. Take `C[C@@H](O)[C@@H]1NC(=O)[C@H](CCCCN)NC(=O)[C@@H](Cc2ccc(NC(N)=O)cc2)NC(=O)[C@H](Cc2ccc(O)cc2)NC(=O)[C@H](NC(=O)[C@H](N)Cc2ccc(Cl)cc2)CSSC[C@@H](C(=O)N[C@@H](Cc2ccc3ccccc3c2)C(N)=O)NC1=O`: in experiment [1], the outcome was inactive. The same measure, in the same setting: to `C[C@@H](O)[C@@H]1NC(=O)[C@H](CCCCN)NC(=O)[C@@H](Cc2c[nH]c3ccccc23)NC(=O)[C@H](Cc2ccc(NC(N)=O)cc2)NC(=O)[C@H](NC(=O)[C@H](N)Cc2ccc(Cl)cc2)CSSC[C@@H](C(=O)N[C@H](Cc2ccc(NC(N)=O)cc2)C(=O)NCC(=O)O)NC1=O` belongs “inactive”; to `C[C@@H](O)[C@@H]1NC(=O)[C@H](CCCCN)NC(=O)[C@@H](Cc2c[nH]c3ccccc23)NC(=O)[C@H](Cc2ccc(NC(N)=O)cc2)NC(=O)[C@H](NC(=O)[C@@H](Cc2ccc(Cl)cc2)NC(N)=O)CSSC[C@@H](C(=O)N[C@@H](Cc2ccc3ccccc3c2)C(N)=O)NC1=O`, “inactive”; to `C[C@@H](O)[C@@H]1NC(=O)[C@H](CCCCN)NC(=O)[C@@H](Cc2c[nH]c3ccccc23)NC(=O)[C@H](Cc2ccc(NC(N)=O)cc2)NC(=O)[C@H](NC(=O)[C@H](N)Cc2ccc(Cl)cc2)CSSC[C@@H](C(=O)N[C@@H](Cc2ccc(NC(=O)[C@@H]3CC(=O)NC(=O)N3)cc2)C(N)=O)NC1=O`, “inactive”. Same read-out and setting: then `C[C@@H](O)[C@@H]1NC(=O)[C@H](CCCCN)NC(=O)[C@@H](Cc2c[nH]c3ccccc23)NC(=O)[C@H](Cc2ccc(NC(N)=O)cc2)NC(=O)[C@H](NC(=O)[C@H](N)Cc2ccc(Cl)cc2)CSSC[C@@H](C(=O)N[C@H](Cc2ccc(NC(N)=O)cc2)C(N)=O)NC1=O`, with “inactive”. In the case of `CC(=O)N[C@H](Cc1ccc([N+](=O)[O-])cc1)C(=O)N[C@@H]1CSSC[C@@H](C(=O)N[C@H](Cc2ccc(O)cc2)C(N)=O)NC(=O)[C@H]([C@@H](C)O)NC(=O)[C@H](CCCCN)NC(=O)[C@@H](Cc2c[nH]c3ccccc23)NC(=O)[C@H](Cc2ccc(O)cc2)NC1=O`, in experiment [1], the outcome was inactive. Also, in experiment [3], the outcome was Active. For the compound `C[C@@H](O)[C@@H]1NC(=O)[C@H](CCCCN)NC(=O)[C@@H](Cc2c[nH]c3ccccc23)NC(=O)[C@H](Cc2ccc(NC(=O)NO)cc2)NC(=O)[C@H](NC(=O)[C@H](N)Cc2ccc(Cl)cc2)CSSC[C@@H](C(=O)N[C@@H](Cc2ccc3ccccc3c2)C(N)=O)NC1=O`, the outcome in experiment [1] was inactive.

On to `CC(C)C[C@@H]1NC(=O)[C@H](NC(=O)[C@H](N)Cc2ccc(Cl)cc2)CSSC[C@@H](C(=O)N[C@@H](Cc2ccc3ccccc3c2)C(N)=O)NC(=O)[C@H]([C@@H](C)O)NC(=O)[C@H](CCCCN)NC(=O)[C@@H](Cc2c[nH]c3ccccc23)NC1=O`, for which the result in experiment [1] was inactive. As to `C[C@@H](O)[C@@H]1NC(=O)[C@H](CCCCN)NC(=O)[C@@H](Cc2c[nH]c3ccccc23)NC(=O)[C@H](N(C)C(=O)c2ccccc2)NC(=O)[C@H](NC(=O)[C@H](N)Cc2ccc(Cl)cc2)CSSC[C@@H](C(=O)N[C@@H](Cc2ccc3ccccc3c2)C(N)=O)NC1=O`, the outcome in experiment [1] was inactive. The result in experiment [3] was Active. As to `C[C@@H](O)[C@@H]1NC(=O)[C@H](CCCCN)NC(=O)[C@@H](Cc2c[nH]c3ccccc23)NC(=O)[C@H](Cc2ccc(NC(N)=O)cc2)NC(=O)[C@H](NC(=O)[C@H](N)Cc2ccc(Cl)cc2)CSSC[C@@H](C(=O)N[C@@H](CC2CCCCC2)C(N)=O)NC1=O`, the result in experiment [1] was inactive.
